Results from PubChem BioAssay AID588829 (Broad Institute, 2011).
Active and inactive are the calls of the source.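 The calls were made as follows: active = compounds lowering the cell energy light signal whose fitted half-effect dose is at most twice the top tested dose; inconclusive = flat curve with a 30 to 70% drop, or poor fit; inactive = the rest.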

System: not listed separately
Assay: cytotoxicity in ldlA[mSR-BI] CHO cells, dose response, cytotoxicity control for SR-BI HDL uptake inhibitor project, cell-based, CellTiter-Glo luminescence, 24 h, dry powder, set 2 (AID 588829)
Conditions: ldlA[mSR-BI] CHO cells viability, CellTiter-Glo ATP luminescence, 24 h; at 30 µM (top of the series)
Procedure, shortened: (§1)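 Material – ldlA cells expressing mouse scavenger receptor SR-BI · Dosing – compound series of 8 concentrations, delivered by pin transfer · Incubation – 24 h at 37 °C exposure, 10 min detection incubation · Signal – CellTiter-Glo ATP luminescence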
In the case of `C[C@@H]1CN([C@@H](C)CO)C(=O)Cc2cc(NC(=O)Nc3ccc(C(F)(F)F)cc3)ccc2O[C@@H]1CN(C)S(=O)(=O)c1ccc(Cl)cc1`, the activity change, negative = toxicity is reported as -71.3% (inactive).

Same assay, conditions: ldlA[mSR-BI] CHO cells viability, CellTiter-Glo ATP luminescence, 24 h; at 35 µM (top of the series)
In the case of `C[C@@H]1CN([C@H](C)CO)C(=O)c2cc(NC(=O)Cc3cn(C)c4ccccc34)ccc2O[C@H]1CN(C)S(=O)(=O)c1ccc(Cl)cc1`, the activity change, negative = toxicity is reported as 3.86% (inactive).
With `C[C@H](C(=O)NC1CCCC1)N(C(=O)Cn1nnc(-c2ccc3c(c2)OCO3)n1)C1CCCCC1` the activity change, negative = toxicity was 11.2% (inactive).
With `COc1cc(OC)cc(C(=O)Nc2nc(-c3ccc4c(c3)CCN4C(=O)OC(C)(C)C)cs2)c1` the activity change, negative = toxicity was 12.9% (inactive).
In the case of `COc1cc(OC)cc(C(=O)Nc2nc(-c3ccc4c(c3)CCN4C(=O)CN(C)C)cs2)c1`, the activity change, negative = toxicity is reported as 8.9% (inactive).
With `CCC(=O)N1CCc2cc(-c3csc(NC(=O)c4cccc(OC)c4)n3)ccc21` the activity change, negative = toxicity was 2.38% (inactive).
For `COc1c(NC(=O)C(=O)c2ccc(OCCN3CCOCC3)c3ccccc23)cc(C(C)(C)C)cc1NS(C)(=O)=O`, the activity change, negative = toxicity was -4.11% (inactive).
With `COCC(=O)N1CCc2cc(-c3csc(NC(=O)c4cc(OC)cc(OC)c4)n3)ccc21` the activity change, negative = toxicity was 10.9% (inactive).
In the case of `CCNC(=O)N1CCc2cc(-c3csc(NC(=O)c4cc(OC)cc(OC)c4)n3)ccc21`, the activity change, negative = toxicity is reported as 9.7% (inactive).
With `COc1ccc(-c2cc(CC(=O)N(C3CCCCC3)C(C)C(=O)NC3CCCC3)no2)cc1OC` (stereo unspecified) the activity change, negative = toxicity was 13.9% (inactive).
With `CCC(=O)N1CC(C)(C)c2cc(-c3csc(NC(=O)c4cc(OC)cc(OC)c4)n3)ccc21` the activity change, negative = toxicity was 1.55% (inactive).
In the case of `CC(C)(Sc1cc(C(C)(C)C)c(O)c(C(C)(C)C)c1)Sc1cc(C(C)(C)C)c(O)c(C(C)(C)C)c1`, the activity change, negative = toxicity is reported as 14.8% (inactive).
For `CC1CCC/C=C/C2CC(O)CC2C(O)/C=C\C(=O)O1` (stereo unspecified), the activity change, negative = toxicity was -13.3% (inactive).
In the case of `CC(=O)N1CCc2cc(-c3nc(NC(=O)c4cccc(OC(F)(F)F)c4)sc3C)ccc21`, the activity change, negative = toxicity is reported as -14.1% (inactive).
With `Cc1ccc2oc(-c3cccc(NC(=O)c4cc(-n5cnnc5)ccc4Cl)c3)nc2c1` the activity change, negative = toxicity was -6.36% (inactive).

System: ldlA[mSR-BI] CHO cells viability, CellTiter-Glo ATP luminescence, 24 h
Assay: as above
Conditions: not given
Procedure, shortened: as §1
`CCCCCCC1CCC/C1=N\NC(N)=S` (stereo unspecified) gave an IC50 of 9.05 µM.
